Assay outcomes as filed in PubChem.
This is a sample that favours compounds with a hit; in the whole collection about 3% have one here.
C2C12 statin: protects C2C12 myotubes from simvastatin toxicity | ATP luminescence, 48 h; scaled: DMSO 0, geranylgeraniol control 100 | rescue of ATP level, % at 7.49 µM | 330,000 tested, 0.78% active;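 active means mean ATP rescue above about 67%, or every replicate alone reaching that limit, limit read from the data, passing the limit was not always enough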;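 further: myotubes were challenged with 10 µM simvastatin during compound exposure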
SIRT5 block: blocks human SIRT5 desuccinylation of peptide; Q9NXA8; Purified SirT5, succinyl-peptide AMC, trypsin-coupled fluorescence; inhibition, % at 15 µM; 330,000 tested, 1.1% active; AID 652115; in the data active means inhibition above about 15%
Target sequence (Q9NXA8 whole entry, looked up): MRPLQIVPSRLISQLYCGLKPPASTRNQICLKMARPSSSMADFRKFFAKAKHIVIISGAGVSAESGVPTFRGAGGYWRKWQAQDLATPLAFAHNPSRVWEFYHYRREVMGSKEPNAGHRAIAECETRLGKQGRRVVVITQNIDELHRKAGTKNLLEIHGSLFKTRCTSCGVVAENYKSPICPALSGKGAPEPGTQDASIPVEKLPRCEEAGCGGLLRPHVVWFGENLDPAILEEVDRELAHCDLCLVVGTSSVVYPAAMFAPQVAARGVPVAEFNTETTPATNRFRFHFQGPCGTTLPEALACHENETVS
Ecoli rRNA inh: selective bacterial rRNA inhibition in E. coli | E. coli WT GFP vs humanized-ribosome RFP mutants, fluorescence, 24 h; active compounds read low; DMSO median 0, no signal -100 | GFP signal change (wild-type ribosome), % (test concentration not listed) | 350,000 tested, 1.6% active;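 active means significant combined selectivity score with lowered wild-type GFP, culture density cut under 30%, mutant RFP and density less affected; inactive means any of these conditions unmet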
PGC1a acetyl inh: lowers PGC1a acetylation signal in U2OS cells; 350,000 tested, 0.17% active; inhibition, % at 15.6 µM; AlphaScreen anti-acetyl-lysine; with virally co-expressed GCN5 acetyltransferase;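 active means every replicate shows inhibition of at least 40%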
S100A4 MyoIIA: S100A4-myosin IIA interaction inhibition | inhibition, % at 10.7 µM | 360,000 tested, 0.14% active | AID 652163 | S100A4/TAMRA-MyoIIA peptide fluorescence polarization | P26447;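 active means mean inhibition of at least 70% across replicates, with every replicate also reaching that level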
Target sequence (P26447 whole entry, looked up): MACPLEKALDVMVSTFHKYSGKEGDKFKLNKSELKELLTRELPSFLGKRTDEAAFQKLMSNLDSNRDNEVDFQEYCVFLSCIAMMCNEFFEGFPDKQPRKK
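Material: S100A4 monomer (human). Medium: Calcium-containing HEPES buffer, pH 7.2. Probe or stimulus: labelled myosin peptide probe, 5 nM. Compound dosing: one concentration per compound. Timing: polarization read 5 min after assay mix addition, stable 5–60 min. Benchmarks: DMSO as neutral control, TFP as positive control.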
Cneo AK release: causes C. neoformans cell lysis; adenylate kinase release luminescence, 4 h; normalised: neutral wells 0, clomiphene wells 100; lysis activity, % at 15 µM; 360,000 tested, 0.2% active; AID 651654;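 active means mean lysis activity across replicates of at least 80%, whatever share of replicates individually reach that level; inactive means mean lysis activity below 80%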
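Material: C. neoformans cells; Schedule: 4 h static compound exposure, 37 °C, read 1 h post-reagent; Measured by: adenylate kinase release luminescence; Read-out: signal increase indicating cell lysis; Controls: Clomiphene as positive lysis control.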
Large screens that a line does not name were inactive.

O=C(NC[C@H]1[C@H](c2ccccc2)[C@H](CO)N1Cc1ccccn1)C1CCCC1	none (no result: SIRT5 block, S100A4 MyoIIA)
O=C(Nc1cccc(F)c1)N1CC(=O)N2[C@H](CO)[C@@H](c3ccc(-c4ccccc4)cc3)[C@@H]2C1	none (no result: C2C12 statin, Cneo AK release)
COC(=O)Cn1c(C)c(C(C)=O)c(C(C)=O)c1C	none (no result: PGC1a acetyl inh)
O=C(Nc1ccccc1F)N1CCCCN2[C@@H](CO)[C@H](c3ccc(-c4cccnc4)cc3)[C@@H]2C1	Ecoli rRNA inh -19 (no result: C2C12 statin)
CCN(CC)CCN(C(=O)c1ccc2c(c1)OCCO2)c1nc2cc(C)cc(C)c2s1	Ecoli rRNA inh -21 (no result: C2C12 statin)
Cn1c(=O)c2c(nc(N3CCc4ccccc4C3)n2C)n(C)c1=O	Ecoli rRNA inh -22
C[C@H]1CCCCO[C@@H](CN(C)Cc2ccncc2)[C@@H](C)CN([C@@H](C)CO)C(=O)c2cc(NS(C)(=O)=O)ccc2O1	none
CCCCCCN1C[C@H](O)[C@@H](n2cc(C3CC3)nn2)C[C@@H]1c1ccccc1	Ecoli rRNA inh -16
CCOC(=O)/C(=N\Nc1ccccc1)P(=O)(c1ccccc1)c1ccccc1	Ecoli rRNA inh -36.8
Cc1sc2nc(CN3CCN(S(=O)(=O)c4cccc5nonc45)CC3)[nH]c(=O)c2c1C	C2C12 statin 93 (no result: SIRT5 block, Ecoli rRNA inh, S100A4 MyoIIA)
CCCC#Cc1ccc([C@H]2[C@@H](CO)N3C(=O)CN(C(=O)Nc4ccc(F)cc4)C[C@H]23)cc1	none (no result: C2C12 statin, Cneo AK release)
CC(=O)Nc1nnc(SCc2cccc(F)c2)s1	C2C12 statin 87
Cc1cccc(OCCCOc2cccc3cccnc23)c1C	none (no result: SIRT5 block, Ecoli rRNA inh, S100A4 MyoIIA)
O=C(O)c1cccc(-n2cccc2/C=C2/NC(=O)N(c3ccc(Cl)cc3)C2=O)c1	SIRT5 block 44 (no result: C2C12 statin, Cneo AK release)
O=C(C[C@H]1CC[C@H]2[C@@H](COC[C@H](O)CN2Cc2cccc(Cl)c2)O1)Nc1nccs1	Cneo AK release 115
CO[C@H](CN(C)S(=O)(=O)c1cccc(Cl)c1)[C@H](C)CN([C@@H](C)CO)S(=O)(=O)c1ccc(Cl)cc1	none
O=C(Nc1ccc(F)cc1)N[C@H]1CC[C@@H](CCNS(=O)(=O)c2cccc(Cl)c2)O[C@@H]1CO	none
CCOC(=O)N1CCN(C(=O)c2cc(COc3ccc4ncccc4c3)on2)CC1	SIRT5 block 20
C[C@@H]1CN([C@@H](C)CO)C(=O)c2ccccc2-c2ccccc2CO[C@H]1CN(C)S(=O)(=O)c1ccc(Cl)cc1	SIRT5 block 15 (no result: C2C12 statin)
CC(C)c1c(C(=O)N/N=C/c2c[nH]c3ccccc23)nnn1-c1nonc1N	Ecoli rRNA inh -18
COc1ccccc1C(=O)N1C[C@H]2[C@@H](c3ccccc31)[C@@H](CO)N2Cc1ccc(F)cc1	SIRT5 block 16
COCCNC(=O)C[C@H]1CC[C@H]2[C@@H](COc3ccc(NC(=O)C4CCCC4)cc3C(=O)N2C)O1	none
Cc1nc(-c2cccc(S(=O)(=O)N3CC(C)OC(C)C3)c2)cs1 (centres undefined)	C2C12 statin 115.1 (no result: SIRT5 block, Ecoli rRNA inh, S100A4 MyoIIA)
O=C(COC(=O)c1ccccc1NC(=O)c1ccco1)NC1CC1	none (no result: C2C12 statin, PGC1a acetyl inh, Cneo AK release)
C[C@H]1CN([C@@H](C)CO)S(=O)(=O)c2ccc(/C=C/c3ccccc3)cc2O[C@@H]1CN(C)C(=O)C1CC1	none
CCN(C(=O)c1cnc(OC)cc1C(F)(F)F)c1ccc(Cl)cc1	none (no result: Ecoli rRNA inh)
Cc1noc(C)c1NC(=O)N(C)C[C@H]1OCCCC[C@H](C)Oc2ccc(NC(=O)NC3CCCCC3)cc2C(=O)N([C@@H](C)CO)C[C@@H]1C	none (no result: C2C12 statin)
Cc1ccc(S(=O)(=O)N(C)C[C@@H]2OCCCC[C@H](C)Oc3ccc(NC(=O)Nc4ccc5c(c4)OCO5)cc3C(=O)N([C@@H](C)CO)C[C@H]2C)cc1	none (no result: C2C12 statin)
CCC(=O)N1C[C@@H](O)COC[C@H]2O[C@@H](CC(=O)NCc3ccccc3Cl)CC[C@@H]21	none (no result: SIRT5 block, S100A4 MyoIIA)
CCCCC(=O)Nc1ccc2c(c1)nc(CCNC(=O)c1ccco1)n2C	SIRT5 block 23 (no result: Cneo AK release)
O=C(Nc1ccc2c(c1)OCCO2)C(=S)NCc1ccccc1	Ecoli rRNA inh -32 (no result: C2C12 statin, Cneo AK release)
Cc1ccc(S(=O)(=O)Nc2ccc3c(c2)C(=O)N([C@@H](C)CO)C[C@@H](C)[C@H](CN(C)S(=O)(=O)c2cccs2)O3)cc1	C2C12 statin 100
CC(C)NC(=O)N(C)C[C@@H]1Oc2c(NS(=O)(=O)c3cn(C)cn3)cccc2C(=O)N([C@@H](C)CO)C[C@H]1C	none (no result: C2C12 statin)
CSc1ncc(C(=O)Nc2ccc(C(C)=O)cc2)c(-c2ccccc2)n1	SIRT5 block 21.0
CCNC(=O)C[C@H]1CC[C@H]2[C@@H](COc3ccc(NC(=O)c4cccc(C#N)c4)cc3C(=O)N2C)O1	none (no result: C2C12 statin, SIRT5 block, PGC1a acetyl inh, S100A4 MyoIIA, Cneo AK release)
